Measurements from ChEMBL document CHEMBL1144837, “Antimitotic and antiproliferative activities of chalcones: forward structure-activity relationship” (J Med Chem, 2008).

Assays:
[1] = system: K562; assay: Cell cycle arrest in human K562 cells assessed as accumulation at G2/M phase at 10 uM after 24 hrs by flow cytometry; format: functional
Summary of the method: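 K562 cells exposed 24 h at 10 µM, then stained with propidium iodide at 4 °C overnight and analysed by flow cytometry. After doublets and aggregates were excluded on an FL2-area/FL2-width plot, cells were assigned to G0/G1, S and G2/M, and the G2/M fraction was scored.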

[2] = system: CCRF-CEM; assay: Cytotoxicity against human CEM cells after 24 hrs by MTT assay; format: functional, cell-based
Summary of the method: (§1)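 MTT viability assay: exponentially growing cells were seeded at 3 × 10^3 cells/well and held 24 h before drug addition. Formazan was dissolved in isopropanol and read by absorbance relative to untreated wells. IC50 is the concentration giving 50% growth loss against a control-cell standard curve after 24 h incubation. Run in triplicate, at least three separate experiments.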

[3] = system: RL; assay: Cytotoxicity against human RL cells after 24 hrs by MTT assay; format: functional, cell-based; summary of the method: as §1
[4] = system: HCT-116; assay: Cytotoxicity against human HCT116 cells after 24 hrs by MTT assay; format: functional, cell-based; conditions: HCT-116, 24 h; summary of the method: as §1
[5] = system: SW48; assay: Cytotoxicity against human SW48 cells after 24 hrs by MTT assay; format: functional, cell-based; conditions: SW48, 24 h; summary of the method: as §1
[6] = system: N2a; assay: Cytotoxicity against mouse N2A cells after 24 hrs by MTT assay; format: functional, cell-based; summary of the method: as §1
[7] = system: K562; assay: Cytotoxicity against human K562 cells after 24 hrs by MTT assay; format: functional, cell-based; conditions: K562, 24 h; summary of the method: as §1
[8] = Cytotoxicity against human Messa cells after 24 hrs by MTT assay; format: functional, cell-based; conditions: MES-SA; summary of the method: as §1
[9] = system: MCF7; assay: Cytotoxicity against human MCF7 cells after 24 hrs by MTT assay; format: functional, cell-based; conditions: MCF7, 24 h; summary of the method: as §1
[10] = Cytotoxicity against human HNO150 cells after 24 hrs by MTT assay; format: functional, cell-based; conditions: HNO150, 24 h; summary of the method: as §1
[11] = system: NIH3T3; assay: Cytotoxicity against mouse NIH3T3 cells after 24 hrs by MTT assay; format: functional, cell-based; conditions: NIH3T3, 24 h; summary of the method: as §1
[12] = system: L1210; assay: Cytotoxicity against mouse L1210 cells after 24 hrs by MTT assay; format: functional, cell-based; conditions: L1210, 24 h; summary of the method: as §1

Q: Which Activity [1] does the source give for `COc1ccccc1/C=C/C(=O)c1c(OC)cccc1OC` here?
A: 18%

Q: Which Activity [1] does the source give for `COc1ccc(C(=O)/C=C/c2c(OC)cc(OC)cc2OC)c(OC)c1` (stereo in doubt; 52) here?
A: 72%

Q: For `COc1ccc(C(=O)/C=C/c2c(F)cccc2Cl)c(O)c1`, which Activity [1] is on record?
A: 19%

Q: For `COc1ccc(C(=O)/C=C/c2c(OC)cccc2OC)c(O)c1`, which Activity [1] is on record?
A: 18%

Q: For `CCOc1cc(OCC)c(/C=C/C(=O)c2c(OC)cccc2OC)c(OCC)c1`, which Activity [1] is on record?
A: 12%

Q: For `COc1cccc(/C=C/C(=O)c2c(OC)cccc2OC)c1`, which Activity [1] is on record?
A: 29%

Q: With `COc1ccc(/C=C/C(=O)c2c(OC)cccc2OC)c(OC)c1` as the compound, how does the Activity [1] read?
A: 22%

Q: Which Activity [1] does the source give for `COc1cccc(OC)c1C(=O)/C=C/c1cccc(Cl)c1` here?
A: 19%

Q: Which Activity [1] does the source give for `CCOc1cccc(OCC)c1C(=O)/C=C/c1c(OC)cc(OC)cc1OC` here?
A: 10%

Q: Which Activity [1] does the source give for `COc1ccc(C(=O)/C=C/c2c(OC)cc(OC)cc2OC)c(OC)c1` (stereo in doubt; 3) here?
A: 86%

Q: For `O=C(/C=C/c1c(Cl)cccc1Cl)c1ccccc1`, which Activity [1] is on record?
A: 28%

Q: With `COc1cccc(OC)c1/C=C/C(=O)c1ccccc1` as the compound, how does the Activity [1] read?
A: 34%

Q: Which Activity [1] does the source give for `COc1ccc(C(=O)/C=C/c2cc(OC)ccc2OC)c(O)c1` here?
A: 32%

Q: For `COc1ccc(C(=O)/C=C/c2ccc(OC)c(OC)c2)c(O)c1`, which Activity [1] is on record?
A: 18%

Q: Which Activity [1] does the source give for `COc1ccc(C(=O)/C=C/c2cccc(F)c2)c(O)c1` here?
A: 40%

Q: With `COc1cccc(OC)c1C(=O)/C=C/c1ccccc1` as the compound, how does the Activity [1] read?
A: 45%

Q: With `COc1ccc(C(=O)/C=C/c2ccc(OC)c(OC)c2OC)c(O)c1` as the compound, how does the Activity [1] read?
A: 20%

Q: With `COc1cccc(OC)c1C(=O)/C=C/c1cccc(F)c1` as the compound, how does the Activity [1] read?
A: 27%

Q: With `COc1ccc(C(=O)/C=C/c2ccc(OC)cc2OC)c(O)c1` as the compound, how does the Activity [1] read?
A: 18%

Q: With `COc1ccc(/C=C/C(=O)c2ccc(OC)cc2OC)c(OC)c1` as the compound, how does the Activity [1] read?
A: 25%

Q: For `COc1cc(OC)c(/C=C/C(=O)c2ccc(Cl)c(Cl)c2)c(OC)c1`, which Activity [1] is on record?
A: 30%

Q: With `COc1cc(/C=C/C(=O)c2c(OC)cccc2OC)cc(OC)c1OC` as the compound, how does the Activity [1] read?
A: 25%

Q: With `COc1ccc(C(=O)/C=C/c2cc(OC)c(OC)c(OC)c2)c(O)c1` as the compound, how does the Activity [1] read?
A: 20%

Q: Which Activity [1] does the source give for `COc1cccc(OC)c1C(=O)/C=C/c1c(Cl)cccc1Cl` here?
A: 39%

Q: Which Activity [1] does the source give for `CCOc1ccc(/C=C/C(=O)c2c(OCC)cccc2OCC)c(OCC)c1` here?
A: 11%

Q: With `COc1cc(/C=C/C(=O)c2c(O)cc(OC)cc2OC)cc(OC)c1` as the compound, how does the Activity [1] read?
A: 11%

Q: Which Activity [1] does the source give for `COc1ccc(C(=O)/C=C/c2c(Cl)cccc2OC)c(O)c1` here?
A: 45%

Q: What does the source list for `COc1cccc(OC)c1/C=C/C(=O)c1c(OC)cccc1OC`?
A: Activity [1]: 78%; IC50 [2]: 6 µM; IC50 [3]: 40 µM; IC50 [4]: 9 µM; IC50 [5]: 10 µM; IC50 [6]: 55 µM; IC50 [7]: 80 µM; IC50 [8]: 10 µM; IC50 [9]: 75 µM; IC50 [10]: 62 µM; IC50 [11]: 60 µM; IC50 [12]: 34 µM

Q: With `COc1cc(O)c(C(=O)/C=C/c2ccccc2OC)c(OC)c1` as the compound, how does the Activity [1] read?
A: 41%

Q: With `COc1cccc(OC)c1C(=O)/C=C/c1c(OC)c(F)c(OC)c(F)c1OC` as the compound, how does the Activity [1] read?
A: 46%

Q: With `COc1cc(OC)c(/C=C/C(=O)c2c(OC)cc(OC)cc2OC)c(OC)c1` as the compound, how does the Activity [1] read?
A: 86%

Q: And the IC50 [2]?
A: 1.9 µM

Q: What about the IC50 [3] of the same compound?
A: 0.9 µM

Q: And the IC50 [4]?
A: 1 µM

Q: What about the IC50 [5] of the same compound?
A: 0.8 µM

Q: What about the IC50 [6] of the same compound?
A: 4 µM

Q: What about the IC50 [7] of the same compound?
A: 50 µM

Q: What about the IC50 [8] of the same compound?
A: 2.2 µM

Q: And the IC50 [9]?
A: 52 µM

Q: What about the IC50 [10] of the same compound?
A: 10 µM

Q: What about the IC50 [11] of the same compound?
A: 30 µM

Q: And the IC50 [12]?
A: 8.5 µM

Q: Which Activity [1] does the source give for `COc1cccc(OC)c1C(=O)/C=C/c1ccccc1F` here?
A: 38%

Q: With `COc1cc(O)c(C(=O)/C=C/c2ccccc2Cl)c(OC)c1` as the compound, how does the Activity [1] read?
A: 43%

Q: Which Activity [1] does the source give for `COc1ccc(C(=O)/C=C/c2cccc(F)c2)c(OC)c1` here?
A: 32%

Q: With `CC[C@]1(O)C[C@H]2CN(CCc3c([nH]c4ccccc34)[C@@](C(=O)OC)(c3cc4c(cc3OC)N(C=O)[C@H]3[C@@](O)(C(=O)OC)[C@H](OC(C)=O)[C@]5(CC)C=CCN6CC[C@]43[C@@H]65)C2)C1` [VINCRISTINE] as the compound, how does the Activity [1] read?
A: 72%

Q: For `COc1cc(O)c(C(=O)/C=C/c2c(OC)cccc2OC)c(OC)c1`, which Activity [1] is on record?
A: 12%

Q: Which Activity [1] does the source give for `COc1cc(OC)c(/C=C/C(=O)c2c(OC)cc(N)cc2OC)c(OC)c1` here?
A: 74%

Q: For `COc1cccc(OC)c1C(=O)/C=C/c1ccc(C(F)(F)F)cc1`, which Activity [1] is on record?
A: 23%

Q: With `COc1ccc(C(=O)/C=C/c2ccccc2Cl)c(OC)c1` as the compound, how does the Activity [1] read?
A: 42%

Q: Which Activity [1] does the source give for `COc1cc(O)c(C(=O)/C=C/c2ccccc2)c(OC)c1` [FLAVOKAWAIN B] here?
A: 28%

Q: With `COc1cc(O)c(C(=O)/C=C/c2cccc(F)c2)c(OC)c1` as the compound, how does the Activity [1] read?
A: 48%

Q: With `COc1ccc(C(=O)/C=C/c2ccc(Cl)cc2)c(O)c1` as the compound, how does the Activity [1] read?
A: 10%

Q: Which Activity [1] does the source give for `COc1ccc(C(=O)/C=C/c2cccc(OC)c2OC)c(O)c1` here?
A: 22%

Q: Which Activity [1] does the source give for `COc1cccc(OC)c1C(=O)/C=C/c1ccccc1Cl` here?
A: 23%

Q: With `COc1cccc(OC)c1C(=O)/C=C/c1c(C)cc(C)cc1C` as the compound, how does the Activity [1] read?
A: 23%

Q: Which Activity [1] does the source give for `COc1cc(/C=C/C(=O)c2ccc(OC)cc2O)cc(OC)c1` here?
A: 40%

Q: With `COc1cc(OC)c(C(=O)/C=C/c2c(OC)cccc2OC)c(OC)c1` as the compound, how does the Activity [1] read?
A: 64%

Q: With `CCOc1cccc(OCC)c1C(=O)/C=C/c1c(OC)cccc1OC` as the compound, how does the Activity [1] read?
A: 14%

Q: With `COc1cc(O)c(C(=O)/C=C/c2ccc3c(c2)OCO3)c(OC)c1` as the compound, how does the Activity [1] read?
A: 13%

Q: With `COc1cccc(/C=C/C(=O)c2c(O)cc(OC)cc2OC)c1` as the compound, how does the Activity [1] read?
A: 52%

Q: For `COc1cccc(/C=C/C(=O)c2ccc(OC)cc2O)c1`, which Activity [1] is on record?
A: 26%

Q: Which Activity [1] does the source give for `COc1cc(OC)c(/C=C/C(=O)c2c(OC)cccc2OC)c(OC)c1` here?
A: 84%

Q: And the IC50 [2]?
A: 0.65 µM

Q: What about the IC50 [3] of the same compound?
A: 0.8 µM

Q: What about the IC50 [4] of the same compound?
A: 0.45 µM

Q: What about the IC50 [5] of the same compound?
A: 0.25 µM

Q: What about the IC50 [6] of the same compound?
A: 2.2 µM

Q: What about the IC50 [7] of the same compound?
A: 50 µM

Q: And the IC50 [8]?
A: 1 µM

Q: And the IC50 [9]?
A: 60 µM

Q: And the IC50 [10]?
A: 1.3 µM

Q: And the IC50 [11]?
A: 30 µM

Q: And the IC50 [12]?
A: 7 µM

Q: Which Activity [1] does the source give for `COc1ccc(/C=C/C(=O)c2c(OC)cccc2OC)c(OC)c1OC` here?
A: 19%

Q: Which Activity [1] does the source give for `COc1ccc(C(=O)/C=C/c2cc(OC)c(OC)cc2OC)c(O)c1` here?
A: 15%

Q: Which Activity [1] does the source give for `COc1ccc(C(=O)/C=C/c2c(OC)cc(OC)cc2OC)c(O)c1` here?
A: 19%

Q: Which Activity [1] does the source give for `COc1ccc(/C=C/C(=O)c2c(OC)cc(OC)cc2OC)c(OC)c1` here?
A: 15%

Q: For `CCOc1cc(OCC)c(/C=C/C(=O)c2c(OCC)cc(OCC)cc2OCC)c(OCC)c1`, which Activity [1] is on record?
A: 18%

Q: With `COc1ccc(C(=O)/C=C/c2ccccc2Cl)c(O)c1` as the compound, how does the Activity [1] read?
A: 67%

Q: Which Activity [1] does the source give for `COc1cc(OC)c(OC)cc1/C=C/C(=O)c1c(OC)cccc1OC` here?
A: 49%

Q: Which Activity [1] does the source give for `COc1cc(O)c(C(=O)/C=C/c2c(Cl)cccc2Cl)c(OC)c1` here?
A: 26%
